Test results published in ChEMBL document CHEMBL1125837, “Nicotinamide ethers: novel inhibitors of calcium-independent phosphodiesterase and [3H]rolipram binding” (J Med Chem, 1991).

How the values were obtained:
[1] = species on record: Mus musculus; experiment: Minimal effective peroral dose in mouse reserpine hypothermia test; type: functional; details: po, read-out: MED
[2] = biological target: T1, Phosphodiesterase 4 (Rattus norvegicus, UniProt P14270+P14646+P14644+P54748); experiment: Inhibition of [3H]rolipram binding to rat brain membranes.; type: cell membranes, Membrane
Procedure, shortened: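 Rat brain homogenized in ice-cold 50 mM Tris/1.2 mM MgCl2, pH 8.0, washed twice by centrifugation and used at 0.5 mg protein/mL. Incubated with [3H]rolipram and test compound at various concentrations for 30 min at 25 °C, in triplicate. Glass-fiber filtration, three ice-cold washes, scintillation counting. IC50 from semilog plots of percent inhibition vs concentration.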

[3] = biological target: T1, Phosphodiesterase 4; experiment: Inhibition of [3H]cAMP (NEN NET-275) binding to Calcium-Independent Phosphodiesterase from rat brain.
Procedure, shortened: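 Enzyme from fresh rat brain (Davis method). Test compound or vehicle with enzyme in [3H]cAMP substrate in Tris-HCl/MgCl2 buffer, 37 °C for 8 min, in triplicate. Stopped by boiling 2 min. Carrier 5'-AMP added; boronate affinity gel separated [3H]-5'-AMP from cAMP, and product counted by scintillation. IC50 from dose-response curves of three log concentrations, each in triplicate.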

Compound | minimal effective dose [1] | IC50 [2] | IC50 [3]
O=C(NCc1ccccc1)c1cccnc1Oc1ccc(Cl)c(Cl)c1 | > 3.2 mg/kg | 19 µM | 2.2 µM
O=C(NCc1ccccc1)c1cccnc1Oc1cccc(F)c1 | 0.01 mg/kg | 29 µM | 1.8 µM
O=C(Nc1ccccc1)c1cccnc1Oc1ccc(F)cc1 | 0.001 mg/kg | 43 µM | 2.2 µM
O=C(NCc1ccccc1)c1cccnc1Oc1ccccc1 | 0.32 mg/kg | 49 µM | 1.8 µM
O=C(NCc1ccccc1)c1cccnc1Oc1ccccc1F | 0.01 mg/kg | > 100 µM | 10 µM
O=C(NCc1ccc(F)cc1)c1cccnc1Oc1ccc(F)cc1 | 0.01 mg/kg | 51 µM | 4 µM
COc1ccc(CNC(=O)c2cccnc2Oc2ccc(F)cc2)cc1 | 3.2 mg/kg | 26 µM | 0.73 µM
COc1ccccc1Oc1ncccc1C(=O)NCc1ccccc1 | > 3.2 mg/kg | > 100 µM | > 10 µM
O=C(NCc1ccccc1)c1cccnc1Oc1ccc(F)cc1 | 0.01 mg/kg | 37 µM | 2.9 µM
Cc1ccc(CNC(=O)c2cccnc2Oc2ccc(F)cc2)cc1 | 0.001 mg/kg | 25 µM | 0.54 µM
O=C(NCc1ccccc1)c1cccnc1OC1CC2CCC1C2 (stereo unspecified) | 1 mg/kg | 27 µM | 0.22 µM
O=C(NCc1ccccc1)c1cccnc1Oc1cccc(C(F)(F)F)c1 | 3.2 mg/kg | 54 µM | 6.5 µM
COc1cccc(Oc2ncccc2C(=O)NCc2ccccc2)c1 | 0.01 mg/kg | 23 µM | 2.5 µM
N#Cc1cccc(Oc2ncccc2C(=O)NCc2ccccc2)c1 | 0.1 mg/kg | 22 µM | 9.8 µM
CC(C)NC(=O)c1cccnc1Oc1ccc(F)cc1 | 0.001 mg/kg | 26 µM | 3.1 µM
COC(=O)c1cccc(Oc2ncccc2C(=O)NCc2ccccc2)c1 | 0.001 mg/kg | 6.6 µM | 1.4 µM
COc1ccc(Oc2ncccc2C(=O)NCc2ccccc2)cc1 | 0.01 mg/kg | 100 µM | 3.1 µM
